According to PMC4701204 (Chemistry & biology, 2015):
Entries after “also recorded” stand apart in the source; their conditions may differ.

Columns and labels:
[1] = target: T1, RAD52 WT (Homo sapiens, UniProt P43351); assay: Fluorescence polarization; format: binding; details: for Inhibition of RAD52 ssDNA binding: in vitro, Supplementary Fig. 1
T1 sequence (P43351 1-418): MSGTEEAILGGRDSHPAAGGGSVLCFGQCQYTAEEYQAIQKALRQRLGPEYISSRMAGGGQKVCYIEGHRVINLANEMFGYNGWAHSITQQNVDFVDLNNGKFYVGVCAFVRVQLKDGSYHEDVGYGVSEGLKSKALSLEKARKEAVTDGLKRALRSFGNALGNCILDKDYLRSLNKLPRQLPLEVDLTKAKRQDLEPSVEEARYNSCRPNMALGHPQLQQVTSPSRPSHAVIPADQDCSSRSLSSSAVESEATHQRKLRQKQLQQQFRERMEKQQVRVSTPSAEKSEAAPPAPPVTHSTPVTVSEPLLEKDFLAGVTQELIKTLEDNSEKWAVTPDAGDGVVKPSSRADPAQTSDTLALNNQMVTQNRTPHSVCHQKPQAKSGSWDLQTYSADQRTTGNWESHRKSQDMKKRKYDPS

[2] = target: RAD52 1-209 (ssDNA binding domain) (Homo sapiens, UniProt P43351); assay: Fluorescence polarization
[3] = target: RAD51 (Homo sapiens, UniProt Q06609); assay: Fluorescence polarization; format: binding; details: in vitro, FP, 280 nM RAD51, 1 mM ATP
Sequence of RAD51 (Q06609 whole entry, species assumed): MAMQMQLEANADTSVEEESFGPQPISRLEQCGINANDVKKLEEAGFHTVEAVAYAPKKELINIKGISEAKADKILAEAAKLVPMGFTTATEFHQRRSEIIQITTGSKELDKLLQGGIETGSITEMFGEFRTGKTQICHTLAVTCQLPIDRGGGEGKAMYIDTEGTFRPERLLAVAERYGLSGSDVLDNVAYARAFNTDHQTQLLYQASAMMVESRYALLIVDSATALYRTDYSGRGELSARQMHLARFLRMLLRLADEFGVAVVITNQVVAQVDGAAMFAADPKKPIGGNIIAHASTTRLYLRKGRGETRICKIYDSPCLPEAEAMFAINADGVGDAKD
Outline: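 Human RAD51 (280 nM) with 1 mM ATP, 10 nM FAM-labelled ssDNA and varied test compound in pH 7.5 Tris buffer (25 mM NaCl, 0.5 mM MgCl2, 1 mM DTT, 0.01% NP-40, 0.1 mg/mL BSA). Incubated 30 min at room temp, then fluorescence polarization read. Inhibition of ssDNA binding taken from FP.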

[4] = system: SSA in U20S cells; assay: SSA GFP reporter assay; format: cell-based; details: 5 μM
Outline: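 U20S cells carrying an SSA reporter exposed to test compounds at 5 μM. RAD52 siRNA versus scrambled siRNA serves as pathway control, with knockdown checked by western blot. Values are mean ± s.e.m. of triplicates, some from 3 separate experiments; two-tailed Student's t-test.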

[5] = system: HR in U20S cells; assay: HR GFP reporter assay; format: cell-based
[6] = system: NHEJ in U20S cells; assay: NHEJ GFP reporter assay; format: cell-based; details: 5 μM
Outline: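 NHEJ GFP reporter in U2OS cells, run with or without 5 μM test compound. Mean ± s.e.m. of two separate experiments, each in triplicate.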

[7] = system: BCR-ABL transformed murine hematopoietic 32Dcl3 cells expressing eGFP-RAD52; assay: eGFP-RAD52 foci formation after cisplatin; format: cell-based; details: cisplatin treated 32Dcl3 BCR-ABL cells
Outline: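 Cells expressing eGFP-RAD52 pre-incubated with DMSO or test compound at several concentrations, then treated with cisplatin. Fraction of cells with eGFP-RAD52 foci scored by fluorescence microscopy. Values are mean ± s.e.m. of triplicates; two-tailed Student's t-test.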

[8] = system: HEK293T cells; assay: eGFP-RAD52 foci formation after ionizing radiation; format: cell-based
Outline: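 HEK293T cells expressing eGFP-RAD52 treated with test compound at several concentrations and exposed to ionizing radiation. DAPI-counterstained nuclei imaged, and the percent of cells with ≥ 5 eGFP-RAD52 foci scored. Values are average ± s.e.m. of 3 independent experiments; two-tailed Student's t-test.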

[9] = system: MDA-MB-436 cells complemented with BRCA1; assay: eGFP-RAD52 foci formation after ionizing radiation; format: cell-based; details: MDA-MB-436 BRCA1 complemented
Outline: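 BRCA1-complemented MDA-MB-436 cells expressing eGFP-RAD52 were given test compound, then ionizing radiation, with or without IR as control. Nuclei stained with DAPI. Cells with ≥5 eGFP-RAD52 foci counted as percent of total. Mean ± s.e.m. of 3 independent experiments.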

[10] = target: RAD52-ssDNA complexes (Homo sapiens, UniProt P43351); assay: Dissociation of pre-formed RAD52-ssDNA complexes; format: binding; details: 30 μM, FP measured 2 min after addition
Outline: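 RAD52–ssDNA complexes pre-formed and equilibrated for 30 min before 30 μM test compound was added. FP read 2 min later against a DNA-only control, with mean ± s.d. of 3 independent experiments. Dissociation was also tested by EMSA on non-denaturing gels.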

[11] = target: RAD52 (Homo sapiens, UniProt P43351); assay: EMSA with excess ssDNA substrate; format: binding; details: 25 μM
Outline: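 RAD52 binding to an excess of Cy3-labelled ssDNA substrate in the presence of 25 μM test compound. Complexes resolved by EMSA on a non-denaturing gel.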

[12] = system: ssDNA; assay: Interaction of small molecule with ssDNA; format: binding; details: Supplementary Fig. 1
[13] = target: T2, RAD52 1-209 undecamer ring (Homo sapiens, UniProt P43351); assay: Native gel electrophoresis of RAD52 1-209 composition; format: biochemical
T2 sequence (P43351 1-209): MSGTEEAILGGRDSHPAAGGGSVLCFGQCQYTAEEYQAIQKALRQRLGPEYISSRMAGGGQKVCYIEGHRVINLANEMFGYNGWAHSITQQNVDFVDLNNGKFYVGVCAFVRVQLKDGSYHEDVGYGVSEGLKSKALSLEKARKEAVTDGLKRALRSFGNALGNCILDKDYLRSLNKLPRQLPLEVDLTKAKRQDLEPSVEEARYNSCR

[14] = target: T2, RAD52 1-209 undecamer ring; assay: Light scattering of RAD52 1-209; format: biochemical
Outline: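 RAD52 1-209 (purified by a published method) incubated with or without test compound in 1 M or 0.15 M NaCl. Species sizes measured by light scattering. Buffer-only and compound-only controls included.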

[15] = target: RecA (Escherichia coli, UniProt P0A7G6); assay: Effect on RecA in vitro; format: biochemical; details: Supplementary Fig. 1
Sequence of RecA (P0A7G6 whole entry, species assumed): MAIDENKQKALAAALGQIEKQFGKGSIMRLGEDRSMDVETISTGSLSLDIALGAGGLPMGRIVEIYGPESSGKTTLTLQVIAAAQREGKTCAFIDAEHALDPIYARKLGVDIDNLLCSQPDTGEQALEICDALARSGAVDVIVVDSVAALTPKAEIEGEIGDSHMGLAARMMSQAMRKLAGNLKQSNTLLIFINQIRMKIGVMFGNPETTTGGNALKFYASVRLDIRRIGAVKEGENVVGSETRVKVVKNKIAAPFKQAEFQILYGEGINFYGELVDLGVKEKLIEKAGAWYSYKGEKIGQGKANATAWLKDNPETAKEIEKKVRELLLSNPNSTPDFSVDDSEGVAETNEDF

[16] = system: MDA-MB-436 cells (BRCA1 deficient and BRCA1 complemented); assay: Cell viability; format: cell-based; details: for Viability of BRCA1 deficient MDA-MB-436 cells: 3 day time course, 20 μM 6-OH-dopa
Outline: (§1)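 Each BRCA-deficient line tested alongside its BRCA-proficient counterpart after single-concentration test compound (olaparib or siRNA in some panels). Relative viability reported as mean ± s.e.m. of triplicates, with two-tailed Student's t-test.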

[17] = system: VC8 cells (BRCA2 defective); assay: Cell viability / proliferation; format: cell-based, Chinese hamster; details: 75 μM 6-OH-dopa
Outline: as §1

[18] = system: CAPAN-1 cells (BRCA2 defective); assay: Cell viability / proliferation; format: cell-based; details: 10 μM 6-OH-dopa, 20 μM olaparib
Outline: as §1

[19] = system: HCC1937 cells (BRCA1 deficient); assay: Cell viability; format: cell-based; details: 5 μM 6-OH-dopa
Outline: as §1

[20] = system: BRCA deficient and proficient cell lines; assay: Clonogenic survival assay; format: cell-based
Outline: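 Clonogenic survival of BRCA-deficient and BRCA-proficient cell lines treated with test compound or olaparib. Mean ± s.e.m. of 3 independent experiments.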

[21] = system: AML patient cells; assay: Clonogenic survival; format: cell-based
Outline: (§2)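 Colony-forming survival of BRCA-deficient and BRCA-proficient leukemia patient cells after test compound or olaparib. Each data point pools cells from 3 different patients. Mean ± s.e.m. of 3 independent experiments.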

[22] = system: BRCA1 deficient CML patient cells; assay: Clonogenic survival; format: cell-based
Outline: as §2

[23] = system: MDA-MB-436 cells; assay: γH2AX foci; format: cell-based; details: more pronounced in BRCA deficient cells
[24] = system: BRCA deficient cells (VC8, HCC1937); assay: Annexin V staining; format: cell-based; details: BRCA deficient vs proficient cells
[25] = target: the molecule itself; assay: light scattering
[26] = target: the molecule itself; assay: light scattering; remark: listed apart in the source
[27] = target: the molecule itself; assay: native gel or EMSA

Molecule: NC(Cc1cc(O)c(O)cc1O)C(=O)O (racemic) [6-OH-dopa, 6-hydroxy-DL-dopa]
- IC50 [1]: 1.1 µM
- Percent lower IC50 for RAD52 WT compared to RAD52 1-209 [1]: 31%
- IC50 [2]: 1.6 µM
- Effect on RAD51 [3]: little or no effect; also recorded: no effect
- Effect on SSA [4]: consistently inhibited SSA
- Effect on HR when RAD52 was suppressed ([5]; RAD52 siRNA): had no effect on HR
- Effect on HR ([5]; U20S cells, 5 μM): little or no reduction in HR
- Effect on NHEJ [6]: only slightly inhibited NHEJ
- eGFP-RAD52 foci formation [7]: suppressed eGFP-RAD52 foci formation in a dose dependent manner
- eGFP-RAD52 foci [8]: decreased the number of eGFP-RAD52 foci in a dose dependent manner
- eGFP-RAD52 foci [9]: inhibited eGFP-RAD52 foci
- Dissociation of pre-formed RAD52-ssDNA complexes [10]: fully dissociated RAD52-ssDNA complexes
- Inhibition of RAD52 in the presence of ~100-fold excess of ssDNA substrate [11]: continued to inhibit RAD52
- Interaction with ssDNA [12]: does not interact with ssDNA
- Effect on RAD52 1-209 composition [13]: dissociates RAD52 complexes
- Size of RAD52 1-209 species produced ([14]; high salt (1 M NaCl)): 48.3 kDa
- Size of RAD52 1-209 species produced ([14]; low salt (0.15 M NaCl)): 48.3 kDa
- Undecamers (270 kDa) converted into dimers (48.3 kDa) ([14]; low salt (0.15 M NaCl)): 100%
- Effect on RecA [15]: very little effect
- Viability of BRCA1 deficient MDA-MB-436 cells [16]: nearly identical reduction in viability
- Viability of BRCA1 deficient MDA-MB-436 cells when RAD52 expression was suppressed ([16]; RAD52 siRNA): lost its ability to significantly reduce the viability
- Proliferation of VC8 cells [17]: selectively halted the proliferation
- Proliferation of CAPAN-1 cells [18]: selectively halted the proliferation
- Viability of HCC1937 cells [19]: selectively reduced the viability
- Clonogenic survival of BRCA deficient cell lines [20]: inhibited the survival
- Clonogenic survival of BRCA proficient cells ([20]; at the given doses): little or no effect
- Colony formation by AML patient cells expressing normal levels of BRCA1/2 [21]: little effects
- Survival of BRCA1 deficient CML patient cells [22]: significant reduction in the survival
- DNA damage indicated by γH2AX foci [23]: substantial increase in DNA damage
- Apoptosis indicated by annexin V staining [24]: specifically increased apoptosis

Molecule: NC(Cc1ccccc1O)C(=O)O (racemic) [DL-o-tyrosine, reference compound]
- Inhibition of RAD52 ssDNA binding [1]: failed to inhibit RAD52
- Effect on RAD52 1-209 composition [13]: had no effect on RAD52 1-209 composition

Molecule: N[C@H](C(=O)O)[C@H](O)c1ccc(O)c(O)c1 [L-DOPS, reference compound]
- Inhibition of RAD52 ssDNA binding [1]: failed to inhibit
- Effect on SSA [4]: failed to inhibit SSA

Molecule: O=C(c1cc(Cc2n[nH]c(=O)c3ccccc23)ccc1F)N1CCN(C(=O)C2CC2)CC1 [olaparib, reference compound]
- Viability of BRCA1 deficient MDA-MB-436 cells [16]: selectively reduced the viability
- Colony formation by AML patient cells expressing normal levels of BRCA1/2 [21]: little effects

B1: RAD52 1-209 (RAD52 ssDNA binding domain, residues 1-209) (domain or fragment, human, UniProt P43351 1-209, looked up)
chain: T2 sequence (P43351 1-209)
- stoichiometry N [25]: 11
- stoichiometry N [26]: 2

B2: RAD52 WT (wild-type, full-length RAD52, Histidine-tagged) (natural protein, human, UniProt P43351 1-418, looked up)
chain: T1 sequence (P43351 1-418)
- stoichiometry N [27]: 14
